The source made the active and inactive calls.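 Rule for the calls: active = IC50 at or below 1 µM; inactive = IC50 above 1 µM.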
Target: Protein-arginine deiminase type-4 (Homo sapiens) (UniProt Q9UM07)
Test: human PAD4 inhibitor potency, late-stage follow-up, biochemical, colorimetric substrate assay, assay provider data, 0-15 µM (AID 588417)
Conditions: recombinant PAD4, BAEE substrate, citrulline colorimetric absorbance
Outline: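 Test system: recombinant PAD4 protein / Input: 0.2 µM PAD4 / Signal: colorimetric citrulline detection, 540 nm absorbance / Buffer or medium: Tris-HCl pH 7.6, CaCl2 and DTT / Reagent: BAEE substrate at 10 mM / Timing: 15 min pretreatment plus 15 min reaction, 37 °C / Repeats: two replicates per concentration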

Chain of Protein-arginine deiminase type-4 (Homo sapiens) (Q9UM07 whole entry, looked up): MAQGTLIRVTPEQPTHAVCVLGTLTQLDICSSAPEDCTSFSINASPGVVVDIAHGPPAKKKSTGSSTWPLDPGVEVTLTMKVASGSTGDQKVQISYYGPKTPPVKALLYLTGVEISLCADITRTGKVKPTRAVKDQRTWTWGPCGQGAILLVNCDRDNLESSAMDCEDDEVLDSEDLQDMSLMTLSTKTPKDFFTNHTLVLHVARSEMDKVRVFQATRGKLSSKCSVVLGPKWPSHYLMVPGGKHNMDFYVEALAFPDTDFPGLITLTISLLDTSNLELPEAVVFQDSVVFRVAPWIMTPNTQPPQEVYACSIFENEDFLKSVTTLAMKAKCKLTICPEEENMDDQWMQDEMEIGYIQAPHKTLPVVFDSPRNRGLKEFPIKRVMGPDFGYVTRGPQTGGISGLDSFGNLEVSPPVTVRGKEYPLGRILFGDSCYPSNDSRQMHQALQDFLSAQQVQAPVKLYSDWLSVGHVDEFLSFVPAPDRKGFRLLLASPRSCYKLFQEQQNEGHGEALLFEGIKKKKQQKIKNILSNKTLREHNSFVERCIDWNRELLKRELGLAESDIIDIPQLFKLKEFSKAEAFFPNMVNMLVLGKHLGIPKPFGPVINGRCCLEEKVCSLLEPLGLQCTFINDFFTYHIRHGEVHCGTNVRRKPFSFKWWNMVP

COC1=C(Br)C(=O)c2nc(-c3ccccn3)ccc2C1=O
IC50: inactive
